According to publication PMC8091929 (Journal of medicinal chemistry, 2020):
≈ marks a conversion by molar mass, not a printed value.

Experiments:
[1] = system: human erythrocytes; assay: In vitro hemolysis assay; format: cell-based; settings: 0.1, 1, and 10 μg/mL, 37 °C, 45 min, PBS pH 7.4
Summary of the method: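 Human whole-blood erythrocytes were pelleted at 500g, 4 °C, 5 min, washed in 150 mM NaCl, resuspended in PBS pH 7.4 and diluted 40×. They were mixed 4:1 with drug solution in PBS containing 0.5% DMSO, giving final 0.1, 1 or 10 μg/mL, and held 45 min at 37 °C (n = 6). Controls were 1% v/v Triton X-100 and PBS. After spinning at 500g for 10 min, supernatant A540 was read and % lysis was normalized to the controls.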

[2] = system: S. pneumoniae ATCC 49619; assay: MIC by broth microdilution; format: cell-based, Streptococcus pneumoniae; settings: S. pneumoniae ATCC 49619, broth microdilution, 20 h at 37 °C
[3] = system: pneumolysin; assay: Pneumolysin secretion, Western blot of culture supernatant; format: cell-based, Streptococcus pneumoniae; settings: overnight culture of S. pneumoniae at 1/2 and 1/4 MIC, versus drug-free control
Summary of the method: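 S. pneumoniae cultured overnight in BHI without agitation, with or without serially diluted test compound; rifampicin and ceftriaxone controls at 2–0.002 μg/mL; 16–20 h. […] Western blot on PVDF, 5% milk/TBST block, rabbit polyclonal anti-pneumolysin 1:1000, overnight at 4 °C.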

[4] = system: S. aureus ATCC 29213 cells; assay: Cell content quantification of major macromolecules; format: cell-based, Staphylococcus aureus; settings: S. aureus ATCC 29213, 1/4 and 1/8 MIC, versus no-drug control
Summary of the method: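 A master culture of S. aureus ATCC 29213 was inoculated at OD₆₀₀ 0.1 and grown at 37 °C, 200 rpm to OD₆₀₀ 0.2. It was then split into aliquots with test compound or rifampicin at 1/4 and 1/8 MIC, plus an untreated aliquot. Cells were harvested at OD₆₀₀ 0.6 with volumes normalized, then pelleted. DNA, RNA and protein were kit-extracted. DNA and RNA were measured by Qubit BR fluorometric assays and protein by BCA. Triplicates.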

[5] = Solubility under the conditions of the CH–σ assay; format: physicochemical; settings: conditions of the CH–σ protein complementation assay
[6] = system: S. pneumoniae ATP production; assay: ATP production of S. pneumoniae cells; format: cell-based, Streptococcus pneumoniae; settings: at 1/4 MIC
[7] = system: S. aureus; assay: Time-kill kinetics, S. aureus; format: cell-based, Staphylococcus aureus; settings: over 6 h, even at 16 MIC
Summary of the method: (§1)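 S. aureus was grown in MHB; S. agalactiae and S. pneumoniae in BHI with 5% CO₂. Incubation was 37 °C, 200 rpm. Samples taken at 0, 2, 4 and 6 h were serially diluted 10-fold and plated. CFU/mL was counted after overnight incubation at 37 °C, 5% CO₂. Triplicates.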

[8] = system: Gram-positive pathogens; assay: MIC against other Gram-positive pathogens; format: cell-based
Summary of the method: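 Broth microdilution followed CLSI, in cation-adjusted Mueller–Hinton broth or BHI where indicated. Twofold dilutions ran from 256 to 0.5 μg/mL, with inoculum ~5 × 10⁵ CFU/mL and 20 h incubation at 37 °C. Panel strains were ATCC Gram-positive strains (Enterococcus, S. aureus, streptococci, staphylococci). MIC was the lowest concentration with no visible growth. At least duplicates.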

[9] = system: B. subtilis BS1048 (RNAP β′-GFP); assay: Confocal microscopy of RNAP-GFP localization; format: cell-based, Bacillus subtilis; settings: B. subtilis BS1048, at 1/2 MIC, 15 min
Summary of the method: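 2.5 μL culture placed on fresh 1.2% agarose pad under coverslip; imaged by confocal microscopy (63×/1.3 oil objective, mercury metal halide lamp).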

[10] = system: S. pneumoniae; assay: Time-kill kinetics, S. pneumoniae; format: cell-based, Streptococcus pneumoniae
Summary of the method: as §1

[11] = target: E. coli core RNAP with σ^70 (Escherichia coli, UniProt P0A8T7); assay: In vitro transcription initiation assay; format: biochemical; settings: σ^70, λ PR promoter template, 26-mer RNA
Chain of E. coli core RNAP with σ^70 (P0A7Z4 whole entry): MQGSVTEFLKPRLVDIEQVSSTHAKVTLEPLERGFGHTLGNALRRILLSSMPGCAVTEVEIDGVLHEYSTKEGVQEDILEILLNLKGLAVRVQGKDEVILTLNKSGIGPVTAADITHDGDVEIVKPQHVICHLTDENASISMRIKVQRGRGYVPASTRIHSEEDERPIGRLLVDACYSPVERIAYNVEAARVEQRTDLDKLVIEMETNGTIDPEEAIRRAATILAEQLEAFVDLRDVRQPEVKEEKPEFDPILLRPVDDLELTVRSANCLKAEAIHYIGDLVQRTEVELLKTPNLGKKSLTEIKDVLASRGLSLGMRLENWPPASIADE
Chain of E. coli core RNAP with σ^70 (P0A8T7 whole entry): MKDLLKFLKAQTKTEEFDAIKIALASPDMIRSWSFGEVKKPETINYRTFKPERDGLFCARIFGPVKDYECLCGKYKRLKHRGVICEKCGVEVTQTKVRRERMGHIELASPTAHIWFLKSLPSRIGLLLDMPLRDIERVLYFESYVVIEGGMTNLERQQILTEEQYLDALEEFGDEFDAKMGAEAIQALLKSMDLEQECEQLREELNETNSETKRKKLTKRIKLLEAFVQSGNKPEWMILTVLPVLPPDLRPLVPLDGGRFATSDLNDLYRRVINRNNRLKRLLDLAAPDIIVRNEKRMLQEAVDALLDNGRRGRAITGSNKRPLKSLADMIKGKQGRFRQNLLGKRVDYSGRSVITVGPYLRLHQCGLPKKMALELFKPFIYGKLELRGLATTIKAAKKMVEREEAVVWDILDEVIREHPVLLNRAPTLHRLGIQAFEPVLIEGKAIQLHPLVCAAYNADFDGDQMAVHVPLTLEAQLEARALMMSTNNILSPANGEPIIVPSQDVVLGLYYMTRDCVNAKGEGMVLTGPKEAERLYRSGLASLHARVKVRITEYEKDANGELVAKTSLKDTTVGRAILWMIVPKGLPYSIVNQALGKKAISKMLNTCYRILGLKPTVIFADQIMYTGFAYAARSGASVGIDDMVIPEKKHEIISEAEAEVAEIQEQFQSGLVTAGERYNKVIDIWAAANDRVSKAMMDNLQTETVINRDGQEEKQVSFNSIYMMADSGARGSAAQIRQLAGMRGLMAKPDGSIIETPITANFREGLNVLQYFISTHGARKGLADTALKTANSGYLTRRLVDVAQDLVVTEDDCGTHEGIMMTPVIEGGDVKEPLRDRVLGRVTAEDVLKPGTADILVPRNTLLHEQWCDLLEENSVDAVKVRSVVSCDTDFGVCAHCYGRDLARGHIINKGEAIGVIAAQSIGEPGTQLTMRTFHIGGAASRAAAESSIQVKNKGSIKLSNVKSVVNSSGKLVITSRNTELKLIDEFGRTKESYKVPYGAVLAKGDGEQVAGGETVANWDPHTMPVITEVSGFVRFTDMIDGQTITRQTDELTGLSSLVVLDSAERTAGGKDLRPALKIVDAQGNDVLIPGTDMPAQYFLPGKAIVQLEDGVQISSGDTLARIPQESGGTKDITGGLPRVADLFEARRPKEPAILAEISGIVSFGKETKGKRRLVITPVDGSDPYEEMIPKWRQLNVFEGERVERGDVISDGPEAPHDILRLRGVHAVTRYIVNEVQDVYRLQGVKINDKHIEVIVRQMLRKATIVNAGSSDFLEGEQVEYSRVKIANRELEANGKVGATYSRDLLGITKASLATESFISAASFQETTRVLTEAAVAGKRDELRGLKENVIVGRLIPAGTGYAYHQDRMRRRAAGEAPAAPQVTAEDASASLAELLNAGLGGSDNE
Chain of E. coli core RNAP with σ^70 (P0A800 whole entry, further chain): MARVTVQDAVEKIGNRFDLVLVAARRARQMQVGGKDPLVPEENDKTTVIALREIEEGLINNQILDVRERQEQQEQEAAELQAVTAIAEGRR
Chain of E. coli core RNAP with σ^70 (P0A8V2 whole entry, further chain): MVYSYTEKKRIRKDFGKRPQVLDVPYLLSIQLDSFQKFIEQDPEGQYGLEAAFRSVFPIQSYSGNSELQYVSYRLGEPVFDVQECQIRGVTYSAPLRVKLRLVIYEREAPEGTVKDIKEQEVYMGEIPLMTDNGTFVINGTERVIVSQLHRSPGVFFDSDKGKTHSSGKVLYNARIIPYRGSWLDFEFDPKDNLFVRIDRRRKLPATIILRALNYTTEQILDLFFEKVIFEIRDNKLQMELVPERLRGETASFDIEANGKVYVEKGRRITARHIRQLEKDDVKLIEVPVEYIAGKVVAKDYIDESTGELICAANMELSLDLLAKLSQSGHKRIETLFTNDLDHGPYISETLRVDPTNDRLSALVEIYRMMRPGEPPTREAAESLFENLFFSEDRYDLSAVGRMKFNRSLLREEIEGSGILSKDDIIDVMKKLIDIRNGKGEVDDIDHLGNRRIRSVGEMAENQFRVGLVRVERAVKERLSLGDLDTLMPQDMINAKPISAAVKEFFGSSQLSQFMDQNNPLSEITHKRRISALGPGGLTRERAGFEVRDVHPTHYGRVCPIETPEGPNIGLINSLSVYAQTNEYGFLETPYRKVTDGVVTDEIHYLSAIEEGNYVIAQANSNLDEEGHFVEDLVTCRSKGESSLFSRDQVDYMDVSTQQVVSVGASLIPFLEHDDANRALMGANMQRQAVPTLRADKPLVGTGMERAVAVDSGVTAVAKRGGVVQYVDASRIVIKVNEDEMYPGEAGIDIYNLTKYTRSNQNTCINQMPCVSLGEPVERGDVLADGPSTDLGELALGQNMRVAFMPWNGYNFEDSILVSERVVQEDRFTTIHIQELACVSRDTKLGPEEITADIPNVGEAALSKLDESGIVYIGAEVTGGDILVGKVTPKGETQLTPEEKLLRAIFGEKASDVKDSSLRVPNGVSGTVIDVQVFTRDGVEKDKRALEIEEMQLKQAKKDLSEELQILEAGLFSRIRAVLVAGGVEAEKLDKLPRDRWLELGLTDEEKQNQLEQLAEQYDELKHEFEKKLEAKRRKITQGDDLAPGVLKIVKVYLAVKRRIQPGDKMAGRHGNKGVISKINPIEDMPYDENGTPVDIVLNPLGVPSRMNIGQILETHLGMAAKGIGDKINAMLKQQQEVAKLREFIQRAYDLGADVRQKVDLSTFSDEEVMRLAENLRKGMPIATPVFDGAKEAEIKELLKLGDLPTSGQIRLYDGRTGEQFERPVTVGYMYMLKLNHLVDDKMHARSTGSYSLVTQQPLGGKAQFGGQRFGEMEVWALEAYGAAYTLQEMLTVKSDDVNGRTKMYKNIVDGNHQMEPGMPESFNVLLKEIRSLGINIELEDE

[12] = system: S. agalactiae (GBS); assay: Time-kill kinetics, S. agalactiae; format: cell-based, Streptococcus agalactiae; settings: over 6 h, even at 16 MIC
Summary of the method: as §1

[13] = system: RNAP holoenzyme; settings: cited from earlier work

Q: With `O=C(O)c1ccccc1NCc1ccc(Sc2ccc(Cl)c(Cl)c2)c([N+](=O)[O-])c1` [Compound 43, 2-((4-((3,4-Dichlorophenyl)thio)-3-nitrobenzyl)amino)benzoic Acid] as the compound, how does the “hemolytic value (% of lysis)” value [1] read?
A: < 10%

Q: With `O=C(Nc1ccccc1C(=O)O)c1ccc(Sc2ccc(Cl)c(Cl)c2)c([N+](=O)[O-])c1` [Compound 41, 2-(4-((3,4-Dichlorophenyl)thio)-3-nitrobenzamido)benzoic Acid] as the compound, how does the MIC [2] read?
A: lost activity completely

Q: Which “pneumolysin levels in culture supernatant” value (from here on “pneumolysin levels”) [3] does the source give for `CO[C@H]1/C=C/O[C@@]2(C)Oc3c(C)c(O)c4c(O)c(c(/C=N/N5CCN(C)CC5)c(O)c4c3C2=O)NC(=O)/C(C)=C\C=C\[C@H](C)[C@H](O)[C@@H](C)[C@@H](O)[C@@H](C)[C@H](OC(C)=O)[C@@H]1C` [rifampicin, reference compound] here?
A: suppressed

Q: What about the “total RNA levels” value [4] of the same compound?
A: reduced

Q: And the “total levels of DNA” value [4]?
A: remained mostly unaffected

Q: For `O=C(O)c1ccc(Cl)cc1NCc1ccc(Sc2ccc(Cl)c(Cl)c2)c([N+](=O)[O-])c1` [Compound 54, 4-Chloro-2-((4-((3,4-dichlorophenyl)thio)-3-nitrobenzyl)amino)-benzoic Acid], which “solubility under the testing conditions” value [5] is on record?
A: insolubility under the testing conditions

Q: And the ATP production rate [6]?
A: significant decrease

Q: What about the time-kill profile [7] of the same compound?
A: largely bacteriostatic

Q: And the MIC [8]?
A: 1 to 2 µg/mL (≈ 2.07 to 4.13 µM)

Q: What about the “pneumolysin levels” value [3] of the same compound?
A: substantial decrease

Q: What about the RNAP-GFP localization [9] of the same compound?
A: delocalization of the fluorescence from the nucleoid

Q: And the “total RNA levels” value [4]?
A: reduction

Q: What about the “total levels of DNA” value [4] of the same compound?
A: remained mostly unaffected

Q: And the total protein levels [4]?
A: Reduction

Q: What about the time-kill profile ([10]; at 1 MIC) of the same compound?
A: largely bacteriostatic

Q: What about the “decrease in cell count” value ([10]; at higher concentrations (4 and 16 MICs)) of the same compound?
A: ca. 2 fold log10 decrease

Q: What about the “inhibition of transcription (RNA synthesis) in vitro” value [11] of the same compound?
A: much more potent inhibition

Q: What about the time-kill profile [12] of the same compound?
A: largely bacteriostatic

Q: With `O=C(O)c1ccccc1C(=O)c1ccc(Sc2ccc(Cl)c(Cl)c2)c([N+](=O)[O-])c1` [Compound 13, 2-(4-((3,4-dichlorophenyl)thio)-3-nitrobenzoyl)benzoic acid] as the compound, how does the “hemolytic value (% of lysis)” value [1] read?
A: < 10%

Q: What about the “inhibition of transcription (RNA synthesis) in vitro” value [11] of the same compound?
A: inhibited transcription

Q: For `Nc1ccccc1Sc1ccc(C(=O)c2ccccc2C(=O)O)cc1[N+](=O)[O-]` [Compound 1, 2-(4-((2-Aminophenyl)thio)-3-nitrobenzoyl)benzoic acid], which “RNAP holoenzyme formation and RNA synthesis in vitro” value [13] is on record?
A: inhibited

Q: For `O=C(O)c1ccc(Cl)c(NCc2ccc(Sc3ccc(Cl)c(Cl)c3)c([N+](=O)[O-])c2)c1` [Compound 45, 4-Chloro-3-((4-((3,4-dichlorophenyl)thio)-3-nitrobenzyl)amino)-benzoic Acid], which “hemolytic value (% of lysis)” value [1] is on record?
A: < 10%

Q: For `CO/N=C(\C(=O)N[C@@H]1C(=O)N2C(C(=O)O)=C(CSc3nc(=O)c(O)nn3C)CS[C@H]12)c1csc(N)n1` [ceftriaxone], which “pneumolysin levels” value [3] is on record?
A: increased
